Measurements reported in ChEMBL document CHEMBL3627646, “Synthesis and biological activity of amino acid derivatives of avarone and its model compound” (Bioorg Med Chem, 2015).
In brackets after ≈: the same amount, converted by molar mass. Activity calls are given as the source filed them. The rule behind the calls is not given here.

Tests used:
[1] = test system: Pseudomonas aeruginosa; assay: Antibacterial activity against Pseudomonas aeruginosa ATCC 9027 after 24 hrs by microbroth double dilution method; format: functional; conditions: ATCC 9027, 24 h
Outline: (§1)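 Microbroth double dilution in Mueller Hinton broth; compound stock 10 mg/mL in DMSO serially halved across rows. Wells inoculated with 10 μL culture at 10^6 cells/mL, incubated 37 °C for 24 h. Amikacin row as positive control, DMSO row as negative control. MIC taken as lowest concentration inhibiting bacterial growth.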

[2] = test system: Micrococcus luteus; assay: Antibacterial activity against Micrococcus luteus ATCC 4698 after 24 hrs by microbroth double dilution method; format: functional; conditions: ATCC 4698, 24 h; outline: as §1
[3] = test system: HeLa; assay: Cell cycle arrest in human HeLa cells assessed as accumulation at G2/M phase at 2 time IC50 after 24 hrs using propidium iodide staining by cytofluorometric analysis; format: functional, cell-based
Outline: (§2)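 Trypsinized, fixed in ice-cold 70% ethanol then held at −20 °C at least one week. Treated with RNase 100 µg/mL at 37 °C 30 min, stained with PI 40 µg/mL at least 30 min. Flow cytometry on ≥10,000 cells.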

[4] = test system: MRC5; assay: Cytotoxicity against human MRC5 cells assessed as cell survival after 72 hrs by MTT assay; format: cell-based; conditions: MRC5, 72 h
Outline: (§3)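 Cells seeded (HeLa 2000, MDA-MB-453 3000, others 5000 per well), treated 24 h later (K562 after 2 h). Five double-diluted final concentrations, 200–12.5 μM, from 10 mM DMSO stocks, in RPMI-1640 with 10% FBS, pH 7.2, 72 h. MTT 4 h at 37 °C, SDS added, A570 read next day. Survival relative to medium control; IC50 from survival curves; triplicate; cisplatin positive control.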

[5] = test system: HeLa; assay: Cytotoxicity against human HeLa cells assessed as cell survival after 72 hrs by MTT assay; format: functional, cell-based; outline: as §3
[6] = test system: Bacillus subtilis; assay: Antibacterial activity against Bacillus subtilis ATCC 6633 after 24 hrs by microbroth double dilution method; format: functional; conditions: ATCC 6633, 24 h; outline: as §1
[7] = test system: Saccharomyces cerevisiae; assay: Antifungal activity against Saccharomyces cerevisiae ATCC 9763 after 24 hrs by microbroth double dilution method; format: functional; conditions: ATCC 9763, 24 h
[8] = test system: HeLa; assay: Induction of apoptosis in human HeLa cells assessed as accumulation at sub-G1 phase after 24 hrs in presence of caspase-8 inhibitor Z-IETD-FMK using propidium iodide staining by flow cytometric analysis; format: functional, cell-based
[9] = test system: HeLa; assay: Cell cycle arrest in human HeLa cells assessed as accumulation at G2/M phase at IC50 after 24 hrs using propidium iodide staining by cytofluorometric analysis; format: functional, cell-based; outline: as §2
[10] = test system: K562; assay: Cytotoxicity against human K562 cells assessed as cell survival after 72 hrs by MTT assay; format: functional, cell-based; conditions: K562, 72 h; outline: as §3
[11] = test system: Aspergillus brasiliensis; assay: Antifungal activity against Aspergillus brasiliensis ATCC 16404 after 24 hrs by microbroth double dilution method; format: functional; conditions: ATCC 16404, 24 h
[12] = test system: Artemia salina; assay: Cytotoxicity in Brine shrimp assessed as nauplii mortality after 24 hrs; format: organism-based; conditions: in vivo
Outline: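 Artemia salina eggs hatched in aerated tap water with dried yeast at 18–20 °C under illumination for 48 h, and freshly hatched nauplii were used. Compounds in DMSO (0.01–1 mg) were added to 950 µL artificial seawater containing 10–20 nauplii, with 5% final DMSO. After 24 h under illumination at room temperature, dead and surviving nauplii were counted and statistically analysed.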

[13] = test system: Proteus hauseri; assay: Antibacterial activity against Proteus hauseri ATCC 13315 after 24 hrs by microbroth double dilution method; format: functional; conditions: ATCC 13315, 24 h; outline: as §1
[14] = test system: Micrococcus flavus; assay: Antibacterial activity against Micrococcus flavus ATCC 10240 after 24 hrs by microbroth double dilution method; format: functional; conditions: ATCC 10240, 24 h; outline: as §1
[15] = test system: Clostridium sporogenes; assay: Antibacterial activity against Clostridium sporogenes ATCC 19404 after 24 hrs by microbroth double dilution method; format: functional; conditions: ATCC 19404, 24 h; outline: as §1
[16] = test system: HeLa; assay: Induction of apoptosis in human HeLa cells assessed as accumulation at sub-G1 phase after 24 hrs in presence of caspase-3 inhibitor Z-DEVD-FMK using propidium iodide staining by flow cytometric analysis; format: functional, cell-based
[17] = test system: Staphylococcus aureus; assay: Antibacterial activity against Staphylococcus aureus ATCC 6538 after 24 hrs by microbroth double dilution method; format: functional; conditions: ATCC 6538, 24 h; outline: as §1
[18] = test system: HeLa; assay: Induction of apoptosis in human HeLa cells assessed as accumulation at sub-G1 phase after 24 hrs in presence of caspase-9 inhibitor Z-LEHD-FMK using propidium iodide staining by flow cytometric analysis; format: functional, cell-based
[19] = test system: HeLa; assay: Induction of apoptosis in human HeLa cells assessed as accumulation at sub-G1 phase after 24 hrs using propidium iodide staining by flow cytometric analysis; format: functional, cell-based
[20] = test system: Salmonella enterica; assay: Antibacterial activity against Salmonella enterica ATCC 13076 after 24 hrs by microbroth double dilution method; format: functional; conditions: ATCC 13076, 24 h; outline: as §1
[21] = test system: Candida albicans; assay: Antifungal activity against Candida albicans ATCC 10231 after 24 hrs by microbroth double dilution method; format: functional; conditions: ATCC 10231, 24 h
[22] = test system: Kocuria rhizophila; assay: Antibacterial activity against Kocuria rhizophila ATCC 9341 after 24 hrs by microbroth double dilution method; format: functional; conditions: ATCC 9341, 24 h; outline: as §1
[23] = Cytotoxicity against human Fem-X cells assessed as cell survival after 72 hrs by MTT assay; format: functional, cell-based; outline: as §3
[24] = test system: MDA-MB-453; assay: Cytotoxicity against human MDA-MB-453 cells assessed as cell survival after 72 hrs by MTT assay; format: functional, cell-based; conditions: MDA-MB-453, 72 h; outline: as §3
[25] = test system: Escherichia coli; assay: Antibacterial activity against Escherichia coli ATCC 25922 after 24 hrs by microbroth double dilution method; format: functional; conditions: ATCC 25922, 24 h; outline: as §1
[26] = test system: A549; assay: Cytotoxicity against human A549 cells assessed as cell survival after 72 hrs by MTT assay; format: functional, cell-based; conditions: A549, 72 h; outline: as §3
[27] = test system: HeLa; assay: Cell cycle arrest in human HeLa cells assessed as reduction in G1 phase at IC50 after 24 hrs using propidium iodide staining by cytofluorometric analysis; format: functional, cell-based; outline: as §2
[28] = test system: HeLa; assay: Cell cycle arrest in human HeLa cells assessed as accumulation at sub-G1 phase at IC50 after 24 hrs using propidium iodide staining by cytofluorometric analysis; format: functional, cell-based; outline: as §2
[29] = test system: HeLa; assay: Cell cycle arrest in human HeLa cells assessed as accumulation at sub-G1 phase at 2 time IC50 after 24 hrs using propidium iodide staining by cytofluorometric analysis; format: functional, cell-based; outline: as §2
[30] = test system: HeLa; assay: Cell cycle arrest in human HeLa cells assessed as reduction in G1 phase at 2 time IC50 after 24 hrs using propidium iodide staining by cytofluorometric analysis; format: functional, cell-based; outline: as §2
[31] = test system: HeLa; assay: Cell cycle arrest in human HeLa cells assessed as accumulation at G2/M phase after 24 hrs using propidium iodide staining by cytofluorometric analysis; format: functional, cell-based; outline: as §2
[32] = test system: HeLa; assay: Cell cycle arrest in human HeLa cells assessed as accumulation at sub-G1 phase after 24 hrs using propidium iodide staining by cytofluorometric analysis; format: functional, cell-based; outline: as §2
[33] = test system: MRC5; assay: Cytotoxicity against human MRC5 cells; format: cell-based

CC1=CCC[C@H]2[C@](C)(CC3=CC(=O)C=C(NCCC(=O)O)C3=O)[C@@H](C)CC[C@]12C
MIC [1]: 783 µM (≈ 313 µg/mL) | MIC [2]: 48.8 µM (≈ 19.5 µg/mL) | Activity [3]: Active | IC50 [4]: 80.8 µM | IC50 [5]: 8.87 µM | MIC [6]: 393 µM (≈ 157 µg/mL) | MIC [7]: 12.2 µM (≈ 4.89 µg/mL) | Activity [8]: inactive | Activity [9]: Active | IC50 [10]: 15.5 µM | MIC [11]: 782 µM (≈ 313 µg/mL) | LC50 [12]: 84.3 ppm | MIC [13]: 393 µM (≈ 157 µg/mL) | MIC [14]: 783 µM (≈ 313 µg/mL) | MIC [15]: 393 µM (≈ 157 µg/mL) | Activity [16]: inactive | MIC [17]: 24.5 µM (≈ 9.8 µg/mL) | Activity [18]: inactive | Activity [19]: Active | MIC [20]: 783 µM (≈ 313 µg/mL) | MIC [21]: 195 µM (≈ 77.9 µg/mL) | MIC [22]: 393 µM (≈ 157 µg/mL) | IC50 [23]: 20.2 µM | IC50 [24]: 3.31 µM | MIC [25]: 48.8 µM (≈ 19.5 µg/mL) | IC50 [26]: 26.9 µM

CC1=CCC[C@H]2[C@](C)(CC3=CC(=O)C=C(N[C@@H](CC(C)C)C(=O)O)C3=O)[C@@H](C)CC[C@]12C
MIC [1]: 88.3 µM (≈ 39 µg/mL) | MIC [2]: 11.1 µM (≈ 4.9 µg/mL) | IC50 [4]: 73.4 µM | IC50 [5]: 7.72 µM | MIC [6]: 88.3 µM (≈ 39 µg/mL) | MIC [7]: 176 µM (≈ 77.9 µg/mL) | Activity [8]: inactive | IC50 [10]: 11.2 µM | Activity [27]: Active | MIC [11]: 1410 µM (≈ 624 µg/mL) | LC50 [12]: 117 ppm | MIC [13]: 44.2 µM (≈ 19.5 µg/mL) | MIC [14]: 88.3 µM (≈ 39 µg/mL) | MIC [15]: 44.2 µM (≈ 19.5 µg/mL) | Activity [16]: inactive | MIC [17]: 5.55 µM (≈ 2.45 µg/mL) | Activity [18]: inactive | Activity [19]: Active | MIC [20]: 88.3 µM (≈ 39 µg/mL) | MIC [21]: < 5.54 µM | MIC [22]: 709 µM (≈ 313 µg/mL) | IC50 [23]: 10.9 µM | Activity [28]: Active | IC50 [24]: 10.9 µM | Activity [29]: Active | MIC [25]: 5.55 µM (≈ 2.45 µg/mL) | Activity [30]: Active | IC50 [26]: 19.7 µM

CC1=CCC[C@H]2[C@](C)(CC3=CC(=O)C=C(N[C@@H](C(=O)O)C(C)C)C3=O)[C@@H](C)CC[C@]12C
MIC [1]: 91.3 µM (≈ 39.1 µg/mL) | MIC [2]: 22.9 µM (≈ 9.81 µg/mL) | Activity [3]: Active | Activity [31]: Dose-dependent effect | IC50 [4]: 85.4 µM | IC50 [5]: 10.9 µM | MIC [6]: 91.3 µM (≈ 39.1 µg/mL) | MIC [7]: 368 µM (≈ 157 µg/mL) | Activity [9]: Active | IC50 [10]: 7.78 µM | Activity [27]: Active | MIC [11]: 164 µM (≈ 70.2 µg/mL) | LC50 [12]: 50.5 ppm | MIC [13]: 183 µM (≈ 78.1 µg/mL) | Activity [32]: Dose-dependent effect | MIC [14]: 91.3 µM (≈ 39.1 µg/mL) | MIC [15]: 91.3 µM (≈ 39.1 µg/mL) | MIC [17]: 22.9 µM (≈ 9.81 µg/mL) | MIC [20]: 183 µM (≈ 78.1 µg/mL) | MIC [21]: < 2.88 µM | MIC [22]: 1460 µM (≈ 626 µg/mL) | IC50 [23]: 11.4 µM | Activity [28]: Active | IC50 [24]: 8.01 µM | Activity [29]: Active | MIC [25]: 22.9 µM (≈ 9.81 µg/mL) | Activity [30]: Active | IC50 [26]: 23.8 µM

CSCC[C@H](NC1=CC(=O)C=C(C[C@]2(C)[C@@H](C)CC[C@]3(C)C(C)=CCC[C@@H]23)C1=O)C(=O)O
MIC [1]: 170 µM (≈ 77.9 µg/mL) | MIC [2]: 42.4 µM (≈ 19.5 µg/mL) | Activity [3]: Active | IC50 [4]: > 200 µM | IC50 [5]: 13.9 µM | MIC [6]: 170 µM (≈ 77.9 µg/mL) | MIC [7]: 87.8 µM (≈ 40.3 µg/mL) | Activity [9]: Active | IC50 [10]: 13.6 µM | MIC [11]: 341 µM (≈ 157 µg/mL) | LC50 [12]: 147.7 ppm | MIC [13]: 341 µM (≈ 157 µg/mL) | MIC [14]: 170 µM (≈ 77.9 µg/mL) | MIC [15]: 170 µM (≈ 77.9 µg/mL) | MIC [17]: 42.4 µM (≈ 19.5 µg/mL) | MIC [20]: 170 µM (≈ 77.9 µg/mL) | MIC [21]: < 2.67 µM | MIC [22]: 1360 µM (≈ 625 µg/mL) | IC50 [23]: 19.4 µM | IC50 [24]: 25.6 µM | MIC [25]: 42.4 µM (≈ 19.5 µg/mL) | IC50 [26]: 47.3 µM

CC1=CCC[C@H]2[C@](C)(CC3=CC(=O)C(N[C@@H](CC(C)C)C(=O)O)=CC3=O)[C@@H](C)CC[C@]12C
IC50 [33]: > 100 µM
